Measured values as given in ChEMBL document CHEMBL1126931, “Synthesis of 20-hydroxy-, 20-amino-, and 20-nitro-14-hydroxy-21-nor-5 beta,14 beta-pregnane C-3 glycosides and related derivatives: structure-activity relationships of pregnanes that bind to the digitalis receptor” (J Med Chem, 1993).

Target: Sodium/potassium-transporting ATPase
Assay: Inhibition of [3H]- ouabain binding to digitalis receptor
Format: protein-complex assay, Cavia porcellus
Procedure, shortened: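 Radioligand binding to the digitalis receptor recognition site of heart muscle, read as displacement of [3H]ouabain.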

In the case of C[C@H]1O[C@@H](O[C@H]2[C@@H](O)C[C@H](O[C@H]3[C@@H](O)C[C@H](O[C@H]4CC[C@@]5(C)[C@H](CC[C@@H]6[C@@H]5CC[C@]5(C)[C@@H](C7=CC(=O)OC7)CC[C@]65O)C4)O[C@@H]3C)O[C@@H]2C)C[C@H](O)[C@@H]1O [DIGITOXIN], the IC50 is reported as 0.008 µM.
CC1O[C@@H](O[C@H]2CC[C@@]3(C)[C@H](CC[C@@H]4[C@@H]3CC[C@]3(C)[C@@H](C(=O)O)CC[C@]43O)C2)C[C@@H](O)[C@@H]1O (stereo partly specified) showed an IC50 of 36 µM.
Work on CC1O[C@@H](O[C@H]2CC[C@@]3(C)[C@H](CC[C@@H]4[C@@H]3CC[C@]3(C)[C@@H](CN)CC[C@]43O)C2)C(O)[C@@H](O)[C@H]1O (stereo partly specified) yielded an IC50 of 0.099 µM.
Work on CC1O[C@@H](O[C@H]2CC[C@@]3(C)[C@H](CC[C@@H]4[C@@H]3CC[C@]3(C)[C@@H](CO)CC[C@]43O)C2)C(O)[C@@H](O)[C@H]1O (stereo partly specified) yielded an IC50 of 0.36 µM.
Work on COC(=O)[C@H]1CC[C@]2(O)[C@@H]3CC[C@@H]4C[C@@H](O[C@H]5C[C@@H](O)[C@H](O)C(C)O5)CC[C@]4(C)[C@H]3CC[C@]12C (stereo partly specified) yielded an IC50 of 15 µM.
Work on C[C@H]1O[C@@H](O[C@H]2CC[C@@]3(C)[C@H](CC[C@@H]4[C@@H]3CC[C@]3(C)[C@@H](CN)CC[C@]43O)C2)C[C@@H](O)[C@@H]1O yielded an IC50 of 0.27 µM.
With CC1O[C@@H](O[C@H]2CC[C@@]3(C)[C@H](CC[C@@H]4[C@@H]3CC[C@]3(C)[C@@H](C[N+](=O)[O-])CC[C@]43O)C2)C(O)[C@@H](O)[C@H]1O (stereo partly specified) the IC50 was 0.012 µM.
CC1O[C@@H](O[C@H]2CC[C@@]3(C)[C@H](CC[C@@H]4[C@@H]3CC[C@]3(C)[C@@H](C[N+](=O)[O-])CC[C@]43O)C2)C[C@@H](O)[C@@H]1O (stereo partly specified) was tested, and the IC50 was 0.088 µM.
For CC1O[C@@H](O[C@H]2CC[C@@]3(C)[C@H](CC[C@@H]4[C@@H]3CC[C@]3(C)[C@@H](CO)CC[C@]43O)C2)C[C@@H](O)[C@@H]1O (stereo partly specified), the IC50 was 0.61 µM.
In the case of C[C@H]1O[C@H](O[C@H]2CC[C@@]3(C)[C@H](CC[C@@H]4[C@@H]3CC[C@]3(C)[C@@H](C(=O)CO)CC[C@]43O)C2)[C@H](O)[C@H](O)[C@H]1O, the IC50 is reported as 1.07 µM.
For CC1O[C@@H](O[C@H]2CC[C@@]3(C)[C@H](CC[C@@H]4[C@@H]3CC[C@]3(C)[C@@H](CC[N+](=O)[O-])CC[C@]43O)C2)C(O)[C@@H](O)[C@H]1O (stereo partly specified), the IC50 was 0.045 µM.
